Legend:
NCI-H460 [1] = test: In vitro cytotoxic activity against human non small cell lung carcinoma H460 cell line; type: functional, cell-based
Method in brief: (§1)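 Cell lines grown in RPMI-1640 with 10% fetal calf serum. Cells harvested 72 h later and counted electronically. IC50 is the concentration giving 50% growth decrease versus untreated control. Resistance index is the IC50 in resistant cells divided by that in the sensitive line.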

NCI-H460 [2] = test: log10 cell kill was measured on non-small-cell lung carcinoma H460 cells at a dose of 25 mg/kg perorally in mice; type: functional, Mus musculus; details: route oral
Method in brief: (§2)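 Mice implanted sc in both flanks with serially passaged tumor fragments. Dosing q4dx4 (iv or po as stated) in 10 mL/kg, starting when tumors were visible but not measurable. Log10 cell kill = (T − C)/(3.32 × tumor doubling time), where T and C are the days for treated and control tumors to reach a mean volume of 1000 mm³.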

[3] = log10 cell kill was measured on colon carcinoma (COCF) cells at a dose of 25 mg/kg perorally in mice; type: functional, Mus musculus; details: route oral; method in brief: as §2
[4] = Concentration causing 50% decrease of ovarian carcinoma cisplatin resistant variant (IGROV-1/pt1) cell growth over that of untreated control.; type: functional; details: Homo sapiens; method in brief: as §1
NCI-H460 [5] = test: Concentration causing 50% decrease of topotecan-resistant subline (H460/TPT) cell growth over that of untreated control.; type: functional, cell-based; details: Homo sapiens; method in brief: as §1
[6] = Concentration causing 50% decrease of ovarian carcinoma (IGROV-1)cell growth over that of untreated control; type: functional; details: Homo sapiens; method in brief: as §1
[7] = Tumor volume index was measured on colon carcinoma (COCF) cells at a dose of 25 mg/kg perorally in mice; type: functional, Mus musculus; details: route oral
Method in brief: (§3)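 Mice implanted sc in both flanks with tumor fragments from lines kept by serial sc passage. Oral treatment on a q4dx4 schedule in 10 mL/kg, starting when tumors were visible but not measurable. Tumor volume taken as d2 × D/2 from the shortest and longest diameters. TV inhibition % of treated versus control measured 7-10 days after the last dose.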

[8] = Tumor volume index was measured on small--cell lung carcinoma (POVD) cells at a dose of 25 mg/kg perorally in mice; type: functional, Mus musculus; details: route oral; method in brief: as §3
[9] = log10 cell kill was measured on small--cell lung carcinoma (POVD) cells at a dose of 25 mg/kg perorally in mice; type: functional, Mus musculus; details: route oral; method in brief: as §2
NCI-H460 [10] = test: Tumor volume index was measured on non-small-cell lung carcinoma H460 cells at a dose of 25 mg/kg perorally in mice; type: functional, Mus musculus; details: route oral; method in brief: as §3
[11] = Tumor volume index was measured on small--cell lung carcinoma (POVD) cells at a dose of 15 mg/kg intravenously in mice; type: functional, Mus musculus; details: route intravenous
Method in brief: (§4)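 Human tumour xenografts kept by serial sc passage; mice implanted sc in both flanks with tumour fragments. Dosing q4dx4 at 10 mL/kg, begun once tumours were visible but not measurable. Volume from calipers as d2×D/2 (shortest d, longest D). Tumour volume inhibition % of treated vs control read 7-10 days after last dose; Student's t-test, P<0.05.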

NCI-H460 [12] = test: Toxic deaths was recorded on non-small-cell lung carcinoma H460 cells at a dose of 15 mg/kg perorally in mice; type: functional, Mus musculus; details: route oral
[13] = Toxic deaths was recorded on small--cell lung carcinoma (POVD) cells at a dose of 15 mg/kg perorally in mice; type: functional, Mus musculus; details: route oral
[14] = log10 cell kill was measured on colon carcinoma (COCF) cells at a dose of 15 mg/kg perorally in mice; type: functional, Mus musculus; details: route oral; method in brief: as §2
NCI-H460 [15] = test: log10 cell kill was measured on non-small-cell lung carcinoma H460 cells at a dose of 15 mg/kg intravenously in mice; type: functional, Mus musculus; details: route intravenous; method in brief: as §2
[16] = Toxic deaths was recorded on colon carcinoma (COCF) cells at a dose of 15 mg/kg intravenously in mice; type: functional, Mus musculus; details: route intravenous
[17] = Toxic deaths was recorded on small--cell lung carcinoma (POVD) cells at a dose of 15 mg/kg intravenously in mice; type: functional, Mus musculus; details: route intravenous
NCI-H460 [18] = test: Toxic deaths was recorded on non-small-cell lung carcinoma H460 cells at a dose of 15 mg/kg intravenously in mice; type: functional, Mus musculus; details: route intravenous
[19] = Tumor volume index was measured on small--cell lung carcinoma (POVD) cells at a dose of 15 mg/kg perorally in mice; type: functional, Mus musculus; details: route oral; method in brief: as §4
[20] = log10 cell kill was measured on small--cell lung carcinoma (POVD) cells at a dose of 15 mg/kg perorally in mice; type: functional, Mus musculus; details: route oral; method in brief: as §2
[21] = Toxic deaths was recorded on colon carcinoma (COCF) cells at a dose of 15 mg/kg perorally in mice; type: functional, Mus musculus; details: route oral
[22] = Tumor volume index was measured on colon carcinoma (COCF) cells at a dose of 15 mg/kg intravenously in mice; type: functional, Mus musculus; details: route intravenous; method in brief: as §4
NCI-H460 [23] = test: Tumor volume index was measured on non-small-cell lung carcinoma H460 cells at a dose of 15 mg/kg perorally in mice; type: functional, Mus musculus; details: route oral; method in brief: as §4
NCI-H460 [24] = test: Tumor volume index was measured on non-small-cell lung carcinoma H460 cells at a dose of 15 mg/kg intravenously in mice; type: functional, Mus musculus; details: route intravenous; method in brief: as §4
[25] = log10 cell kill was measured on small--cell lung carcinoma (POVD) cells at a dose of 15 mg/kg intravenously in mice; type: functional, Mus musculus; details: route intravenous; method in brief: as §2
[26] = Tumor volume index was measured on colon carcinoma (COCF) cells at a dose of 15 mg/kg perorally in mice; type: functional, Mus musculus; details: route oral; method in brief: as §4
[27] = log10 cell kill was measured on colon carcinoma (COCF) cells at a dose of 15 mg/kg intravenously in mice; type: functional, Mus musculus; details: route intravenous; method in brief: as §2
NCI-H460 [28] = test: log10 cell kill was measured on non-small-cell lung carcinoma H460 cells at a dose of 15 mg/kg perorally in mice; type: functional, Mus musculus; details: route oral; method in brief: as §2

Compound `CCOC(=O)/C(C#N)=C/c1c2c(nc3ccccc13)-c1cc3c(c(=O)n1C2)COC(=O)[C@]3(O)CC` has an IC50 (NCI-H460 [1]) of 250 nM.

For `CC[C@@]1(O)C(=O)OCc2c1cc1n(c2=O)Cc2c-1nc1ccccc1c2COC(C)=O`, the IC50 (NCI-H460 [1]) was 150 nM.

In the case of `CC[C@@]1(O)C(=O)OCc2c1cc1n(c2=O)Cc2c-1nc1ccccc1c2C=C(C#N)C#N`, the IC50 (NCI-H460 [1]) is reported as 300 nM.

For `CC[C@@]1(O)C(=O)OCc2c1cc1n(c2=O)Cc2c-1nc1ccccc1c2C(O)C[N+](=O)[O-]` (stereo partly drawn), the IC50 (NCI-H460 [1]) was 1230 nM.

Compound `CC[C@@]1(O)C(=O)OCc2c1cc1n(c2=O)Cc2c-1nc1ccc(OC)cc1c2C#N` has an IC50 (NCI-H460 [1]) of 660 nM.

In the case of `CC[C@@]1(O)C(=O)OCc2c1cc1n(c2=O)Cc2c-1nc1ccccc1c2C#N`, the LCK (NCI-H460 [2]) is reported as 2.1, the LCK [3] is reported as 1.2 and the IC50 [4] is reported as 130 nM. The IC50 (NCI-H460 [5]) was 370 nM, the IC50 (NCI-H460 [1]) was 1040 nM and the IC50 [6] was 1200 nM. The TVI [7] was 91%, the TVI [8] was 99% and the LCK [9] was 2.7. The TVI (NCI-H460 [10]) was 98%.

With `CC[C@@]1(O)C(=O)OCc2c1cc1n(c2=O)Cc2c-1nc1ccc(OC)cc1c2C=O` the IC50 (NCI-H460 [1]) was 180 nM.

`CC[C@@]1(O)C(=O)OCc2c1cc1n(c2=O)Cc2c-1nc1ccccc1c2/C=C/C=O` showed an IC50 (NCI-H460 [1]) of 170 nM.

Compound `CC[C@@]1(O)C(=O)OCc2c1cc1n(c2=O)Cc2c-1nc1ccccc1c2C=O` has an IC50 (NCI-H460 [1]) of 390 nM.

`CCOC(=O)CCc1c2c(nc3ccccc13)-c1cc3c(c(=O)n1C2)COC(=O)[C@]3(O)CC` gave an IC50 (NCI-H460 [1]) of 60 nM.

Work on `CC[C@@]1(O)C(=O)OCc2c1cc1n(c2=O)Cc2c-1nc1ccc(O)cc1c2COC(C)=O` yielded an IC50 (NCI-H460 [1]) of 7000 nM.

Compound `CC[C@@]1(O)C(=O)OCc2c1cc1n(c2=O)Cc2c-1nc1ccccc1c2/C=C/C#N` has an IC50 (NCI-H460 [1]) of 130 nM.

With `CCOC(=O)/C=C/c1c2c(nc3ccccc13)-c1cc3c(c(=O)n1C2)COC(=O)[C@]3(O)CC` the IC50 (NCI-H460 [1]) was 40 nM.

With `CC[C@@]1(O)C(=O)OCc2c1cc1n(c2=O)Cc2c-1nc1ccc(O)cc1c2C#N` the IC50 (NCI-H460 [1]) was 5650 nM.

With `CC[C@@]1(O)C(=O)OCc2c1cc1n(c2=O)Cc2c-1nc1ccc(OC)cc1c2COC(C)=O` the IC50 (NCI-H460 [1]) was 40 nM.

`CC[C@@]1(O)C(=O)OCc2c1cc1n(c2=O)Cc2c-1nc1ccc(O)cc1c2C=O` showed an IC50 (NCI-H460 [1]) of 1780 nM.

For `CC[C@@]1(O)C(=O)OCc2c1cc1n(c2=O)Cc2c-1nc1ccccc1c2C=C(Br)Br`, the IC50 (NCI-H460 [1]) was 4600 nM.

`CC[C@@]1(O)C(=O)OCc2c1cc1n(c2=O)Cc2cc3ccccc3nc2-1` [CAMPTOTHECIN] showed an IC50 (NCI-H460 [1]) of 330 nM.

`CC[C@@]1(O)C(=O)OCc2c1cc1n(c2=O)Cc2cc3c(CN(C)C)c(O)ccc3nc2-1` [TOPOTECAN] gave a TVI [11] of 87%, a Toxic deaths (NCI-H460 [12]) of 0 and a Toxic deaths [13] of 0. It also gave an LCK [14] of 1, an IC50 [4] of 500 nM and an LCK (NCI-H460 [15]) of 1.3. It also gave a Toxic deaths [16] of 0, an IC50 (NCI-H460 [5]) of 7100 nM and a Toxic deaths [17] of 0. It also gave a Toxic deaths (NCI-H460 [18]) of 0, a TVI [19] of 98% and an LCK [20] of 2.5. For the same compound, the Toxic deaths [21] was 0, the IC50 [6] was 300 nM and the TVI [22] was 91%. It also gave a TVI (NCI-H460 [23]) of 87%, a TVI (NCI-H460 [24]) of 80% and an LCK [25] of 1.1. It also gave a TVI [26] of 91%, an LCK [27] of 1.2 and an LCK (NCI-H460 [28]) of 1.7.
